Results from ChEMBL document CHEMBL1154078, “Synthesis of novel purine nucleosides towards a selective inhibition of human butyrylcholinesterase” (Bioorg Med Chem, 2009).
The source made the active and inactive calls. The calls are words filed in the database; no cut-off is given here.

Columns and labels:
Cholinesterase [1] = molecular target: T1, Cholinesterase (Homo sapiens, UniProt P06276); assay: Inhibition of BChE in human serum assessed as hydrolysis of butyrylthiocholine at 10 ug/mL by Ellman's method
T1 sequence (P06276 whole entry): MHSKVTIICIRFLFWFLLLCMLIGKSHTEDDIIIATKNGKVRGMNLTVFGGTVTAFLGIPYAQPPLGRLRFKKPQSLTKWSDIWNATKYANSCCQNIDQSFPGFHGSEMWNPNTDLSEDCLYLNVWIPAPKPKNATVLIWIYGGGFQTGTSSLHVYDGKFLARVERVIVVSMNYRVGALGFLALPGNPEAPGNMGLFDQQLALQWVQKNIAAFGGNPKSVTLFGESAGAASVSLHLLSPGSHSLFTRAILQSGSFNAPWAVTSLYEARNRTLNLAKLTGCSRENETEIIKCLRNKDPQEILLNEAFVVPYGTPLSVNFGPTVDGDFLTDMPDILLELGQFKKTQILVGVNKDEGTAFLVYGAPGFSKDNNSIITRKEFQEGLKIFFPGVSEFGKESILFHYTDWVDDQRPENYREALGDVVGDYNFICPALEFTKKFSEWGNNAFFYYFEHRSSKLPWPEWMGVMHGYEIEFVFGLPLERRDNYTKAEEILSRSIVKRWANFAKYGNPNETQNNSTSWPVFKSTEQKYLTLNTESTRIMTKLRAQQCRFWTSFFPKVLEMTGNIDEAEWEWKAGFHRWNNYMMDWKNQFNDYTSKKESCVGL
How it was run: (§1)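 Human serum BChE (0.44 U/mL solution) in 0.1 M phosphate buffer pH 8.0 with S-butyrylthiocholine iodide and DTNB. Absorbance at 410 nm followed kinetically for 4 min at 30 °C, at least four replicates. Inhibition % = 100 − 100·V/V_max, where V_max comes from blanks without inhibitor; one-sided t-test. IC50 obtained by non-linear regression of the dose–response, given as mean ± SEM.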

Cholinesterase [2] = molecular target: T1, Cholinesterase; assay: Inhibition of BChE in human serum assessed as hydrolysis of butyrylthiocholine at 100 ug/mL by Ellman's method; type: cell-free; how it was run: as §1
[3] = Cytotoxicity against human A549 cells assessed as cell viability at 200 ug/mL after 24 hrs by MTT assay relative to control; type: cell-based; details: read-out: Activity
How it was run: (§2)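 A549 cells seeded, left 24 h to attach, then exposed to compound for 24 h. Hydrogen peroxide served as positive control and pure solvent as negative control. At 48 h of culture, MTT added to a final concentration of 0.5 mg/mL and incubated 3 h. Medium removed, cells washed twice, formazan dissolved in DMSO with shaking for 20 min at room temperature.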

[4] = Cytotoxicity against human A549 cells assessed as cell viability at 2 ug/mL after 24 hrs by MTT assay relative to control; type: cell-based; details: read-out: Activity; how it was run: as §2
[5] = Cytotoxicity against human A549 cells assessed as cell viability at 0.2 ug/mL after 24 hrs by MTT assay relative to control; type: cell-based; details: read-out: Activity; how it was run: as §2
Cholinesterase [6] = molecular target: T1, Cholinesterase; assay: Inhibition of BChE in human serum assessed as hydrolysis of butyrylthiocholine by Ellman's method; type: cell-free
How it was run: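 Human serum BChE (0.44 U/mL solution) in 0.1 M phosphate buffer pH 8.0 with S-butyrylthiocholine iodide and DTNB. Absorbance at 410 nm followed kinetically for 4 min at 30 °C, at least four replicates. IC50 obtained by non-linear regression of the dose–response, given as mean ± SEM.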

[7] = Cytotoxicity against human A549 cells assessed as cell viability at 20 ug/mL after 24 hrs by MTT assay relative to control; type: cell-based; details: read-out: Activity; how it was run: as §2
[8] = molecular target: T2, Acetylcholinesterase (Bos taurus) (UniProt P23795); assay: Inhibition of AChE in bovine erythrocytes assessed as hydrolysis of acetylthiocholine by Ellman's method
T2 sequence (whole entry): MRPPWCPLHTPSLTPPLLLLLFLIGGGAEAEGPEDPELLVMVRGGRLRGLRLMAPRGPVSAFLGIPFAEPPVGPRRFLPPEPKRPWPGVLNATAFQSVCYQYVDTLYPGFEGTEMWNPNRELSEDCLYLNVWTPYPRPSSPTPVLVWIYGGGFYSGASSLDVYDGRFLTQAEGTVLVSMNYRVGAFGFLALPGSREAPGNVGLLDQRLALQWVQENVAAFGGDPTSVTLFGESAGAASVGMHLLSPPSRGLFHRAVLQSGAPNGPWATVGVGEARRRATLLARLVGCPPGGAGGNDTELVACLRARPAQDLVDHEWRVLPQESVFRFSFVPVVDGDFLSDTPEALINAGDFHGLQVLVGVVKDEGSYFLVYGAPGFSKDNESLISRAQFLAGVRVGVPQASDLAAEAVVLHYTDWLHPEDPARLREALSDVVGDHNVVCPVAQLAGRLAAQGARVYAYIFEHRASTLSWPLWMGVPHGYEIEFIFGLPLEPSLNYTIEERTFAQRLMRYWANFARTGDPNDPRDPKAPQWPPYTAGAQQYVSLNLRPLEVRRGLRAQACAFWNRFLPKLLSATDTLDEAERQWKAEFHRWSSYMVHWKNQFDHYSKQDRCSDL
How it was run: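 Bovine erythrocyte AChE (1.32 U/mL solution) in 0.1 M phosphate buffer pH 8.0 with acetylthiocholine iodide and DTNB. Yellow product read kinetically at 410 nm for 4 min at 30 °C. Rates compared with no-inhibitor V_max; inhibition % = 100 − 100·V/V_max. At least four replicates. One-sided t-test against 0% inhibition.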

[9] = Cytotoxicity against human A549 cells assessed as cell viability at 2000 ug/mL after 24 hrs by MTT assay relative to control; type: cell-based; details: read-out: Activity; how it was run: as §2
Cholinesterase [10] = molecular target: T1, Cholinesterase; assay: Inhibition of BChE in human serum assessed as hydrolysis of butyrylthiocholine at 1 ug/mL by Ellman's method; type: cell-free; how it was run: as §1
Cholinesterase [11] = molecular target: T1, Cholinesterase; assay: Inhibition of BChE in human serum assessed as hydrolysis of butyrylthiocholine at 0.1 ug/mL by Ellman's method; how it was run: as §1
[12] = Cytotoxicity against human A549 cells assessed as cell viability at 100 ug/mL after 24 hrs by MTT assay relative to control; type: cell-based; details: read-out: Activity
How it was run: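 A549 cells seeded, allowed to attach 24 h, then exposed to compound for 24 h; hydrogen peroxide positive control, solvent negative control. MTT added at 48 h of culture (final 0.5 mg/mL), 3 h incubation, cells washed twice, formazan dissolved in DMSO with 20 min shaking at room temperature; viable, metabolically active cells quantified.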

Cholinesterase [13] = molecular target: T1, Cholinesterase; assay: Inhibition of BChE in human serum assessed as hydrolysis of butyrylthiocholine at 0.01 ug/mL by Ellman's method; type: cell-free; how it was run: as §1

Compound | inhibition (Cholinesterase [1]) | inhibition (Cholinesterase [2]) | viability at 24 h, 200 ug/mL [3] | viability at 24 h, 2 ug/mL [4] | viability at 24 h, 0.2 ug/mL [5] | IC50 (Cholinesterase [6]) | viability at 24 h, 20 ug/mL [7] | inhibition [8] | viability at 24 h, 2000 ug/mL [9] | inhibition (Cholinesterase [10]) | inhibition (Cholinesterase [11]) | viability at 24 h, 100 ug/mL [12] | inhibition (Cholinesterase [13])
CC(=O)Nc1nc(Cl)c2c(ncn2[C@@H]2O[C@@H]([C@H](N=[N+]=[N-])C(=O)OCc3ccccc3)[C@@H](OCc3ccccc3)[C@@]3(OCc4ccccc4)[C@@H](OCc4ccccc4)CO[C@@H]23)n1 | 34% | 81% | 51.3% | 82.2% | 88.5% | 22 µM | 46.9% | inactive | 7.32% | 9% |  |  | 
CO[C@H]1O[C@H](COC(C)=O)[C@@H](OC(C)=O)[C@@]2(OC(C)=O)[C@@H](OC(C)=O)CO[C@@H]12 |  | < 5% |  |  |  |  |  | inactive |  |  |  |  | 
CC(=O)Nc1nc(Cl)c2ncn([C@@H]3O[C@H](COC(C)=O)[C@@H](OCc4ccccc4)[C@@]4(OCc5ccccc5)[C@@H](OCc5ccccc5)CO[C@@H]34)c2n1 | 11% | 48% |  |  |  |  |  | inactive |  |  |  |  | 
CCN(C)C(=O)Oc1cccc([C@H](C)N(C)C)c1 [RIVASTIGMINE] | 100% | 100% |  |  |  |  |  | inactive |  | 100% | 76% | 89% | 
CO[C@H]1O[C@@H]([C@H](O)C(=O)OCc2ccccc2)[C@@H](OCc2ccccc2)[C@@]2(OCc3ccccc3)[C@@H](OCc3ccccc3)CO[C@@H]12 | 8% | 55% |  |  |  | 133 µM |  | inactive |  |  |  |  | 
COC(=O)[C@H](N=[N+]=[N-])[C@@H]1O[C@@H](n2cnc3nc(NC(C)=O)nc(Cl)c32)[C@@H]2OC[C@H](OCc3ccccc3)[C@]2(OCc2ccccc2)[C@@H]1OCc1ccccc1 |  |  | 52.3% | 99.9% | 103% |  | 69.3% | inactive | 21.3% |  |  |  | 
CC(=O)Nc1nc(Cl)c2c(ncn2[C@@H]2O[C@H](COC(C)=O)[C@@H](OCc3ccccc3)[C@@]3(OCc4ccccc4)[C@@H](OCc4ccccc4)CO[C@@H]23)n1 | 85% | 84% |  |  |  | 0.76 µM |  | inactive |  | 70% | 20% |  | 
CO[C@H]1O[C@H](CO)[C@@H](OCc2ccccc2)[C@@]2(OCc3ccccc3)[C@@H](OCc3ccccc3)CO[C@@H]12 | < 5% | 60% |  |  |  | 148 µM |  | inactive |  |  |  |  | 
CO[C@H]1O[C@H](COC(=O)c2ccccc2)[C@@H](OC(=O)c2ccccc2)[C@@]2(OC(=O)c3ccccc3)[C@@H](OC(=O)c3ccccc3)CO[C@@H]12 |  | 7% |  |  |  |  |  | inactive |  |  |  |  | 
CC(=O)Nc1nc(Cl)c2c(ncn2[C@@H]2O[C@@H]([C@@H](N=[N+]=[N-])C(=O)OCc3ccccc3)[C@@H](OCc3ccccc3)[C@@]3(OCc4ccccc4)[C@@H](OCc4ccccc4)CO[C@@H]23)n1 | 79% | 91% |  |  |  | 0.14 µM |  | inactive |  | 77% | 63% |  | 10%
COC(=O)[C@@H](N=[N+]=[N-])[C@@H]1O[C@@H](n2cnc3nc(NC(C)=O)nc(Cl)c32)[C@@H]2OC[C@H](OCc3ccccc3)[C@]2(OCc2ccccc2)[C@@H]1OCc1ccccc1 |  |  | 19.5% | 77.7% | 103% |  | 40.8% | inactive | 15.1% |  |  |  | 
CO[C@H]1O[C@@H]([C@@H](N=[N+]=[N-])C(=O)OCc2ccccc2)[C@@H](OCc2ccccc2)[C@@]2(OCc3ccccc3)[C@@H](OCc3ccccc3)CO[C@@H]12 | 73% | 98% | 64.2% | 76.2% | 90.5% | 13.4 µM | 63.6% | inactive | 16% | 14% |  |  | 
CO[C@H]1O[C@@H]([C@H](N=[N+]=[N-])C(=O)OCc2ccccc2)[C@@H](OCc2ccccc2)[C@@]2(OCc3ccccc3)[C@@H](OCc3ccccc3)CO[C@@H]12 | 64% | 91% | 47.9% | 71.2% | 90.2% | 4.2 µM | 73.9% | inactive | 25% | 36% | 15% |  | 
CO[C@H]1O[C@H](CO)[C@@H](O)[C@@]2(O)[C@@H](O)CO[C@@H]12 |  | < 5% |  |  |  |  |  | inactive |  |  |  |  | 
C=C[C@@H](O)[C@@H]1O[C@H](OC)[C@@H]2OC[C@H](OCc3ccccc3)[C@]2(OCc2ccccc2)[C@@H]1OCc1ccccc1 | 23% | 73% |  |  |  | 50 µM |  | inactive |  |  |  |  | 
C=C[C@H](O)[C@@H]1O[C@H](OC)[C@@H]2OC[C@H](OCc3ccccc3)[C@]2(OCc2ccccc2)[C@@H]1OCc1ccccc1 | 54% | 76% |  |  |  | 31 µM |  | inactive |  | 4% |  |  | 
CO[C@H]1O[C@@H]([C@@H](O)C(=O)OCc2ccccc2)[C@@H](OCc2ccccc2)[C@@]2(OCc3ccccc3)[C@@H](OCc3ccccc3)CO[C@@H]12 | 56% | 95% | 63.6% | 81.6% | 91.9% | 16.1 µM | 67.2% | inactive | 36% | 7% |  |  | 
